Laboratory results reported in article PMC4575845 (Journal of biomolecular screening, 2015).
≈ marks a conversion by molar mass, not a printed value. Entries after “also recorded” stand apart in the source; their conditions may differ.

Key:
[1] = system: Enterococcus faecalis (ATCC 29212); test: Broth microdilution MIC; format: cell-based; conditions: ATCC29212
P. aeruginosa GluRS [2] = target: T1, P. aeruginosa GluRS (Pseudomonas aeruginosa, UniProt Q9XCL6); test: Binding mode assay; format: biochemical; conditions: for mode of inhibition with respect to ATP: IC50 at ATP 25-1000 µM, Glu 100 µM; for mode of inhibition with respect to Glu: IC50 at Glu 25-300 µM, ATP held constant
T1 sequence (Q9XCL6 1-494): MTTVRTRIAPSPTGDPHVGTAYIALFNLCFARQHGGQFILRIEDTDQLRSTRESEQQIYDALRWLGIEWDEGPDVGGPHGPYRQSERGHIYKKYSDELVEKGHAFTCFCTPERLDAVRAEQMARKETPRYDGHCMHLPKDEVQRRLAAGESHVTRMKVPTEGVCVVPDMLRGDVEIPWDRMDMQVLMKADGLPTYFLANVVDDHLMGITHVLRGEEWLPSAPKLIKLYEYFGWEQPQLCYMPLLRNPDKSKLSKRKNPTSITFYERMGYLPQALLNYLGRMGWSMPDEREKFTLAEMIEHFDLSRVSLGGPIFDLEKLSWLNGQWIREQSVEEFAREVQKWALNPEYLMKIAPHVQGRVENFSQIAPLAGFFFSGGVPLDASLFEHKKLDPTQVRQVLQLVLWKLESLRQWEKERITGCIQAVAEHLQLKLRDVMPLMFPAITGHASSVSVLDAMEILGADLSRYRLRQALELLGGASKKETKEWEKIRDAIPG
In short: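 IC50 by the same SPA aminoacylation assay, with 0.05 µM P. aeruginosa GluRS and compound at 200–0.4 µM final, preincubated 15 min RT. Started with E. coli tRNA (0.75 µM tRNAGlu), 1 h at 37 °C, EDTA stop. DMSO-only positive controls. ATP series 25–1000 µM at 100 µM Glu. Glu series 25–300 µM at constant saturating ATP. Sigmoidal dose–response fit; mode inferred from IC50 change versus substrate level.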

NIH/3T3 cells = test: MTT in vitro cytotoxicity test; format: cell-based; conditions: 25–800 µg/mL, 24 h
E. faecalis = test: Time-kill study; format: cell-based, Enterococcus faecalis; conditions: 4x MIC, 0-24 h
In short: (§1)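 Time-kill per CLSI M26-A, with compound at 4× MIC (broth microdilution MIC per CLSI M7-A7). Medium: Brain Heart Infusion or Trypticase Soy Broth, with or without 3% lysed horse blood. Viable counts by plating for CFU at 0, 2, 4, 6 and 24 h versus compound-free control cultures.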

P. aeruginosa GluRS [3] = target: T1, P. aeruginosa GluRS; test: SPA-based tRNA aminoacylation assay; format: biochemical
In short: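 P. aeruginosa GluRS was expressed in E. coli Rosetta 2(DE3) from pET101 and Ni-NTA purified. Final mix: 50 mM Tris-HCl pH 7.5, 8 mM MgCl2, 1.25 mM ATP, 1 mM spermine, 1 mM DTT, 100 µM [3H]Glu, 0.1 µM enzyme. Compound (200–0.4 µM) preincubated 15 min ambient; E. coli tRNA (0.75 µM tRNAGlu) added; 1 h 37 °C; EDTA stop. Poly-L-lysine yttrium silicate SPA beads (citrate pH 2.0), 1 h RT, scintillation count.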

[4] = system: Streptococcus pneumonia (ATCC 49619); test: Broth microdilution MIC; format: cell-based; conditions: Streptococcus pneumoniae, ATCC49619
S. pneumoniae = test: Time-kill study; format: cell-based, Streptococcus pneumoniae; conditions: 4x MIC
In short: as §1

[5] = system: Staphylococcus aureus (ATCC 29213); test: Broth microdilution MIC; format: cell-based; conditions: ATCC29213
S. aureus = test: Time-kill study; format: cell-based, Staphylococcus aureus; conditions: 4x MIC

Compound	MIC [1] [mg/L]	mode of inhibition with respect to ATP (P. aeruginosa GluRS [2])	mode of inhibition with respect to Glu (P. aeruginosa GluRS [2])	cytotoxicity (MTT) (NIH/3T3 cells)	bacteriostatic or bactericidal (E. faecalis)	decrease in colony-forming units (CFUs) compared to the control (E. faecalis)	IC50 (P. aeruginosa GluRS [3]) [µM]	MIC [4] [mg/L]	bacteriostatic or bactericidal (S. pneumoniae; 0-24 h)	decrease in colony-forming units (CFUs) compared to the control (S. pneumoniae; 0-24 h)	MIC [5] [mg/L]	bacteriostatic or bactericidal (S. aureus; 0-24 h)	regrowth in time-kill (S. aureus; at 24 h)	inhibition of growth in time-kill (S. pneumoniae; all times tested)
O=C(Nc1ccc(-c2cc(C(F)(F)F)nn2-c2ccccc2)cc1)Nc1ccc(F)cc1F [BT_03F04, 1-(2,4-difluorophenyl)-3-{4-[1-phenyl-3-(trifluoromethyl)-1H-pyrazol-5-yl]phenyl}urea]	2 (≈ 4.36 µM)	noncompetitive	noncompetitive	not observed to be toxic	bacteriostatic	2–3 log10	21.9	8 (≈ 17.5 µM)	bacteriostatic	2–3 log10				
CC1(C)SC(=S)N(/N=C/C=C/c2ccc([N+](=O)[O-])o2)C1N(O)C(=O)Nc1cccc(Cl)c1 (centres unmarked) [BT_04B09, 3-(3-chlorophenyl)-1-(5,5-dimethyl-3-{(E)-[(2E)-3-(5-nitrofuran-2-yl)prop-2-en-1-ylidene]amino}-2-thioxo-1,3-thiazolidin-4-yl)-1-hydroxyurea]		noncompetitive; also recorded: remain constant	competitive	not observed to be toxic			24.9	32 (≈ 64.5 µM)	bactericidal		32 (≈ 64.5 µM)	bactericidal	some regrowth	completely
